Legend:
[1] = target: T1, Prostaglandin E2 receptor EP3 subtype (Mus musculus, UniProt P30557); assay: Displacement of [3H]PGE2 from mouse EP3 receptor expressed in CHO cell membrane; format: cell membranes
T1 sequence (P30557 whole entry): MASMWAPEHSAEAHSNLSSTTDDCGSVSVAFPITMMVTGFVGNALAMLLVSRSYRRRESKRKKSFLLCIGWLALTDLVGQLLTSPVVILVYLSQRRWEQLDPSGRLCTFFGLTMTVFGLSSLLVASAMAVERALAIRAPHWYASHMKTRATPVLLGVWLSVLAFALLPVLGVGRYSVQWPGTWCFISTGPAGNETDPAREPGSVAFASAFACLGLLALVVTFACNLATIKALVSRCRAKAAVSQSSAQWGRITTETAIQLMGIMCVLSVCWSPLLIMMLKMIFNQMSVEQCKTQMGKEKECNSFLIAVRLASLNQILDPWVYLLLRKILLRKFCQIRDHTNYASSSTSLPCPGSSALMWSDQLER

[2] = target: T1, Prostaglandin E2 receptor EP3 subtype; assay: Antagonist activity at mouse EP3 receptor expressed in CHO cells assessed as inhibition of PGE2-induced increase intracellular calcium level in presence of 1% BSA by fluorimetry; format: functional, cell-based
In short: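 CHO cells expressing mouse EP3 seeded at 1 × 10⁴ cells/well and grown two days in 10% FBS/αMEM (37 °C, 5% CO2). Loaded 1 h with Fura 2/AM, indomethacin and 2.5 mM probenecid, rinsed, then held 1 h dark at room temperature in HBSS with 1% BSA and 10 mM HEPES. Compound added with 10 nM PGE2. Ca²⁺ read at 340/380 nm excitation, 500 nm emission; % inhibition relative to the PGE2 response without compound.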

Rattus norvegicus [3] = assay: Inhibition of PGE2-induced uterine contraction in intraduodenally dosed pregnant rat at 1 mg/kg; format: functional; conditions: route intraduodenal
In short: (§1)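 Pregnant rats with uterine pressure recorded by transducer. Once spontaneous motility was stable, compound in 0.5% methylcellulose (5 mL/kg) or vehicle given intraduodenally. PGE2 given iv 30 min later.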

[4] = Volume of distribution at steady state in rat at […], iv; format: ADME, organism-based; design: dose 1.2 mg/kg, route intravenous; conditions: in vivo, read-out: Vdss
[5] = AUC in rat at 13 mg/kg, po; format: ADME, organism-based; design: dose 13 mg/kg, route oral; conditions: plasma
[6] = Cmax in rat at 13 mg/kg, po; format: ADME, organism-based; design: dose 13 mg/kg, route oral; conditions: in vivo
[7] = Oral bioavailability in rat at 13 mg/kg, po; format: ADME, organism-based; conditions: in vivo
[8] = AUC in rat at […], iv; format: ADME, organism-based; design: dose 1.2 mg/kg, route intravenous; conditions: plasma
Rattus norvegicus [9] = assay: Inhibition of PGE2-induced uterine contraction in intraduodenally dosed pregnant rat at 0.3 mg/kg; format: functional; conditions: route intraduodenal; in short: as §1
[10] = AUC in rat at 11 mg/kg, po; format: ADME, organism-based; design: dose 11 mg/kg, route oral; conditions: plasma
[11] = Oral bioavailability in rat at 11 mg/kg, po; format: ADME, organism-based; conditions: in vivo
Rattus norvegicus [12] = assay: Inhibition of PGE2-induced uterine contraction in intraduodenally dosed pregnant rat at 0.1 mg/kg; format: functional; conditions: route intraduodenal; in short: as §1
[13] = Cmax in rat at 11 mg/kg, po; format: ADME, organism-based; design: dose 11 mg/kg, route oral; conditions: in vivo

| Compound | Ki [1] [nM] | IC50 [2] [nM] | other results |
| --- | --- | --- | --- |
| CC(C)CC(NC(=O)c1cc(COc2ccccc2)ccc1CCC(=O)O)c1cc(F)cc(C(F)(F)F)c1 (configuration not stated) | 0.45 | 15 | – |
| Cc1ccccc1C(CC(C)C)NC(=O)c1cc(COc2ccccc2)ccc1CCC(=O)O (configuration not stated) | 0.94 | 230 | – |
| Cc1ccc(C(CC(C)C)NC(=O)c2cc(COc3ccccc3)ccc2CCC(=O)O)cc1 (configuration not stated) | 0.63 | 51 | – |
| COc1ccc(C(CC(C)C)NC(=O)c2cc(COc3ccccc3)ccc2CCC(=O)O)cc1OC (configuration not stated) | 0.5 | 24 | – |
| Cc1cc(C)cc(C(CC(C)C)NC(=O)c2cc(COc3c(F)cccc3F)ccc2CCC(=O)O)c1 (configuration not stated) | 1.3 | 59 | – |
| Cc1cc(C)cc(C(CC(C)C)NC(=O)c2cc(COc3cc(F)cc(F)c3)ccc2CCC(=O)O)c1 (configuration not stated) | 0.19 | 10 | – |
| Cc1cc(C)cc(C(CC(C)C)NC(=O)c2cc(COc3cccc(F)c3)ccc2CCC(=O)O)c1 (configuration not stated) | – | – | inhibition in vivo at 1 mg/kg (Rattus norvegicus [3]): 84%; Vd [4]: 1.32 L/kg; AUC [5]: 1090 ng·h/mL; Cmax [6]: 390 ng/mL; bioavailability [7]: 23%; AUC [8]: 440 ng·h/mL; inhibition in vivo at 0.3 mg/kg (Rattus norvegicus [9]): 66% |
| Cc1cccc(C(CC(C)C)NC(=O)c2cc(COc3ccccc3)ccc2CCC(=O)O)c1 (configuration not stated) | 0.3 | 37 | – |
| COc1cccc(OCc2ccc(CCC(=O)O)c(C(=O)NC(CC(C)C)c3cc(C)cc(C)c3)c2)c1 (configuration not stated) | 0.27 | 3.2 | – |
| Cc1ccc(OCc2ccc(CCC(=O)O)c(C(=O)NC(CC(C)C)c3cc(C)cc(C)c3)c2)cc1 (configuration not stated) | 0.67 | 16 | – |
| Cc1cc(C)cc(C(CC(C)C)NC(=O)c2cc(COc3ccc(C#N)cc3)ccc2CCC(=O)O)c1 (configuration not stated) | 0.46 | 16 | – |
| COc1ccccc1C(CC(C)C)NC(=O)c1cc(COc2ccccc2)ccc1CCC(=O)O (configuration not stated) | 1.2 | 190 | – |
| Cc1cc(C)cc(C(CC(C)C)NC(=O)c2cc(COc3cccc(C#N)c3)ccc2CCC(=O)O)c1 (configuration not stated) | – | – | inhibition in vivo at 1 mg/kg (Rattus norvegicus [3]): 95%; inhibition in vivo at 0.3 mg/kg (Rattus norvegicus [9]): 55% |
| CC(C)CC(NC(=O)c1cc(COc2ccccc2)ccc1CCC(=O)O)c1cccc(C(F)(F)F)c1 (configuration not stated) | 0.39 | 39 | – |
| Cc1cc(C)cc(C(CC(C)C)NC(=O)c2cc(COc3ccccc3F)ccc2CCC(=O)O)c1 (configuration not stated) | 0.1 | 13 | – |
| Cc1cc(C)cc(C(CC(C)C)NC(=O)c2cc(COc3ccc(Cl)cc3)ccc2CCC(=O)O)c1 (configuration not stated) | 0.62 | 30 | – |
| Cc1ccc(C(CC(C)C)NC(=O)c2cc(COc3ccccc3)ccc2CCC(=O)O)cc1F (configuration not stated) | 0.2 | 67 | – |
| COc1ccc(C(CC(C)C)NC(=O)c2cc(COc3ccccc3)ccc2CCC(=O)O)cc1C (configuration not stated) | 0.16 | 11 | – |
| COc1cccc(C(CC(C)C)NC(=O)c2cc(COc3cccc(C#N)c3)ccc2CCC(=O)O)c1 (configuration not stated) | 0.13 | 3.2 | – |
| COc1ccc(C(CC(C)C)NC(=O)c2cc(COc3ccccc3)ccc2CCC(=O)O)cc1 (configuration not stated) | 0.36 | 59 | – |
| CC(C)CC(NC(=O)c1cc(COc2ccccc2)ccc1CCC(=O)O)c1ccc(Cl)cc1 (configuration not stated) | 0.28 | 51 | – |
| CC(C)CC(NC(=O)c1cc(COc2ccccc2)ccc1CCC(=O)O)c1cccc(Cl)c1 (configuration not stated) | 0.18 | 35 | – |
| Cc1ccc(C(CC(C)C)NC(=O)c2cc(COc3ccccc3)ccc2CCC(=O)O)cc1C (configuration not stated) | 0.17 | 16 | – |

| Compound | Ki [1] [nM] | IC50 [2] [nM] | other results |
| --- | --- | --- | --- |
| Cc1cc(C)cc(C(CC(C)C)NC(=O)c2cc(COc3cc(F)ccc3F)ccc2CCC(=O)O)c1 (configuration not stated) | – | – | inhibition in vivo at 1 mg/kg (Rattus norvegicus [3]): 98%; AUC [10]: 850 ng·h/mL; Vd [4]: 1.43 L/kg; bioavailability [11]: 19%; inhibition in vivo at 0.1 mg/kg (Rattus norvegicus [12]): 48%; AUC [8]: 470 ng·h/mL; Cmax [13]: 520 ng/mL; inhibition in vivo at 0.3 mg/kg (Rattus norvegicus [9]): 93% |
| CC(C)CC(NC(=O)c1cc(COc2ccccc2)ccc1CCC(=O)O)c1cc(F)cc(F)c1 (configuration not stated) | 0.3 | 19 | – |
| CC(C)CC(NC(=O)c1cc(COc2ccccc2)ccc1CCC(=O)O)c1ccc2c(c1)OCCO2 (configuration not stated) | 0.44 | 19 | – |
| CC(C)CC(NC(=O)c1cc(COc2ccccc2)ccc1CCC(=O)O)c1ccc(F)cc1 (configuration not stated) | 0.93 | 20 | – |
| Cc1cc(C(CC(C)C)NC(=O)c2cc(COc3cccc(C#N)c3)ccc2CCC(=O)O)ccc1F (configuration not stated) | 0.2 | 2.8 | – |
| CC(C)CC(NC(=O)c1cc(COc2ccccc2)ccc1CCC(=O)O)c1ccccc1F (configuration not stated) | 1.4 | 130 | – |
| CC(C)CC(NC(=O)c1cc(COc2ccccc2)ccc1CCC(=O)O)c1ccc(F)c(F)c1 (configuration not stated) | 0.4 | 47 | – |
| COc1ccc(C(CC(C)C)NC(=O)c2cc(COc3ccccc3)ccc2CCC(=O)O)cc1F (configuration not stated) | 0.14 | 42 | – |
| CC(C)CC(NC(=O)c1cc(COc2ccccc2)ccc1CCC(=O)O)c1cccc(F)c1 (configuration not stated) | 0.2 | 40 | – |
| Cc1cc(C)cc(C(CC(C)C)NC(=O)c2cc(COc3ccccc3C#N)ccc2CCC(=O)O)c1 (configuration not stated) | 0.35 | 9.4 | – |
| Cc1cccc(OCc2ccc(CCC(=O)O)c(C(=O)NC(CC(C)C)c3cc(C)cc(C)c3)c2)c1 (configuration not stated) | 0.11 | 4.2 | – |
| CC(C)CC(NC(=O)c1cc(COc2ccccc2)ccc1CCC(=O)O)c1ccc(F)c(Cl)c1 (configuration not stated) | 0.26 | 25 | – |
| COc1ccc(C(CC(C)C)NC(=O)c2cc(COc3cccc(C#N)c3)ccc2CCC(=O)O)cc1OC (configuration not stated) | 0.67 | 3.7 | – |
| Cc1cc(C)cc(C(CC(C)C)NC(=O)c2cc(COc3ccccc3C)ccc2CCC(=O)O)c1 (configuration not stated) | – | – | inhibition in vivo at 1 mg/kg (Rattus norvegicus [3]): 83%; inhibition in vivo at 0.3 mg/kg (Rattus norvegicus [9]): 62% |
| CC(C)CC(NC(=O)c1cc(COc2ccccc2)ccc1CCC(=O)O)c1ccc(C(F)(F)F)cc1 (configuration not stated) | 0.76 | 32 | – |
| COc1cccc(C(CC(C)C)NC(=O)c2cc(COc3ccccc3)ccc2CCC(=O)O)c1 (configuration not stated) | 0.13 | 21 | – |
| Cc1cc(C)cc(C(CC(C)C)NC(=O)c2cc(COc3ccccc3)ccc2CCC(=O)O)c1 (configuration not stated) | – | – | inhibition in vivo at 0.3 mg/kg (Rattus norvegicus [9]): 28% |
| Cc1cc(C)cc(C(CC(C)C)NC(=O)c2cc(COc3cccc(F)c3F)ccc2CCC(=O)O)c1 (configuration not stated) | 0.15 | 3.6 | – |
| CC(C)CC(NC(=O)c1cc(COc2ccccc2)ccc1CCC(=O)O)c1ccc(C(F)(F)F)c(F)c1 (configuration not stated) | 0.7 | 53 | – |
| CC(C)CC(NC(=O)c1cc(COc2cccc(C#N)c2)ccc1CCC(=O)O)c1ccc(F)cc1 (configuration not stated) | 0.17 | 7.1 | – |
| Cc1cc(C)cc(C(CC(C)C)NC(=O)c2cc(COc3ccc(F)cc3)ccc2CCC(=O)O)c1 (configuration not stated) | 0.25 | 5.4 | – |
| Cc1cccc(C(CC(C)C)NC(=O)c2cc(COc3cccc(C#N)c3)ccc2CCC(=O)O)c1 (configuration not stated) | 0.2 | 6.6 | – |
| Cc1cc(C)cc(C(CC(C)C)NC(=O)c2cc(COc3ccc(F)c(F)c3)ccc2CCC(=O)O)c1 (configuration not stated) | 0.34 | 5.7 | – |

— ChEMBL document CHEMBL1157546, “3-(2-Aminocarbonylphenyl)propanoic acid analogs as potent and selective EP3 receptor antagonists. part 2: optimization of the side chains to improve in vitro and in vivo potencies” (Bioorg Med Chem, 2010)
